In paper PMC12541606 (Acta Pharmaceutica Sinica. B, 2025):
Numbered stars: 1 amine (or outer) side, 2 acyl side, 3 side chain; on linkers, the order of the positions; unused ones are H or OH. Bridge positions count the residues as written; N and C are the ends. Square brackets hold non-standard residues; d marks the D form. Peptide text beside a SMILES is read from it. I, II: the chains in the order shown. * marks the point of attachment. X1 = O=C([C@H](CCCCn1nnc2c1-c1ccccc1N([*:3])Cc1ccccc1-2)N[*:1])[*:2]; Dolaproine = CO[C@@H]([C@@H]1CCCN1)[C@@H](C)C(=O)O; Tyr(SO2F) = N[C@@H](Cc1ccc(OS(=O)(=O)F)cc1)C(=O)O; Dil = CC[C@H](C)[C@H](NC)[C@@H](CC(=O)O)OC; PABC = O=C(OCc1ccc(N[*:1])cc1)[*:2]; X2 = C[C@@H](N*)[C@@H](O)c1ccccc1; Cit = NC(=O)NCCC[C@H](N)C(=O)O; Suc = O=C(CCC(=O)[*:2])[*:1]; NMeV = CN[C@H](C(=O)O)C(C)C; AEEA = NCCOCCOCC(=O)O

Tests used:
Type in all cases: cell-based
[1] = test system: MDA-MB-468 cells; experiment: Cell viability test; conditions: 72 h, CCK-8
[2] = test system: caspase-3; experiment: Western blotting of cleaved caspase-3; conditions: MDA-MB-468 cells, 24 h, 37 °C
In short: (§1)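 MDA-MB-468 cells were seeded and grown 24 h at 37 °C, 5% CO2. PDC test compound was diluted from a 20 mmol/L stock to final 0, 0.1, 0.5, 1, 5 and 10 μmol/L and applied for 24 h. Cells were lysed in RIPA buffer with protease inhibitors and run on SDS-PAGE. Blots were probed for caspase-3, cleaved caspase-3, PARP and β-actin, detected by ECL and quantified by densitometry.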

[3] = test system: poly ADP-ribose polymerase (PARP); experiment: Western blotting of cleaved PARP; conditions: MDA-MB-468 cells, 24 h, 37 °C
In short: as §1

[4] = test system: tubulin; experiment: Immunofluorescent imaging of tubulin organization; conditions: MDA-MB-468 cells, 0 to 10 μmol/L, 24 h

CC[C@H](C)[C@@H]([C@@H](CC(=O)N1CCC[C@H]1[C@H](OC)[C@@H](C)C(=O)N[C@H](C)[C@@H](O)c1ccccc1)OC)N(C)C(=O)[C@@H](NC(=O)[C@H](C(C)C)N(C)C(=O)OCc1ccc(NC(=O)[C@H](CCCNC(N)=O)NC(=O)[C@@H](NC(=O)CCC(=O)N2Cc3ccccc3-c3nnn(CCCC[C@H](NC(=O)COCCOCCNC(=O)COCCOCCNC(=O)[C@@H]4CSCC(=O)N[C@H](Cc5ccccc5)C(=O)N[C@@H](Cc5ccc(OS(=O)(=O)F)cc5)C(=O)N[C@@H](CC(N)=O)C(=O)N[C@@H](C)C(=O)N[C@@H](Cc5ccccc5)C(=O)N5CCC[C@H]5C(=O)N[C@@H](C(C)C)C(=O)N[C@@H](CCCNC(=N)N)C(=O)N[C@@H](Cc5ccc(O)cc5)C(=O)N[C@@H](CC(C)C)C(=O)N[C@@H](CCCCN)C(=O)N[C@@H](CCCCN)C(=O)N[C@@H](Cc5c[nH]c6ccccc56)C(=O)N4)C(N)=O)c3-c3ccccc32)C(C)C)cc1)C(C)C [CP-N1-MMAE] (I: {CH2CO}-[dF][Tyr(SO2F)]NAFPVRYLKKWC[AEEA][AEEA][X1]-NH2 / II: V[Cit][PABC][NMeV]V[Dil][Dolaproine]-X2; linker I:17-II:N via Suc; thioether I:N-I:14)
area under the dose-response curve (AUC) [1]: 173.3
cleavage product of caspase-3, fold relative to untreated controls [2]: 5 fold
cleavage product of PARP, fold relative to untreated controls [3]: 1.5 fold
tubulin signal (in words) [4]: progressive, concentration-dependent reduction in tubulin signal

CC[C@H](C)[C@@H]([C@@H](CC(=O)N1CCC[C@H]1[C@H](OC)[C@@H](C)C(=O)N[C@H](C)[C@@H](O)c1ccccc1)OC)N(C)C(=O)[C@@H](NC(=O)[C@H](C(C)C)N(C)C(=O)OCc1ccc(NC(=O)[C@H](CCCNC(N)=O)NC(=O)[C@@H](NC(=O)CCC(=O)N2Cc3ccccc3-c3nnn(CCCC[C@H](NC(=O)COCCOCCNC(=O)COCCOCCNC(=O)[C@@H]4CSCC(=O)N[C@H](Cc5ccccc5)C(=O)N[C@@H](Cc5ccc(OS(=O)(=O)F)cc5)C(=O)N[C@@H](CC(N)=O)C(=O)N[C@@H](C)C(=O)N[C@@H](Cc5ccccc5)C(=O)N5CCC[C@H]5C(=O)N[C@@H](C(C)C)C(=O)N[C@@H](CCCNC(=N)N)C(=O)N[C@@H](Cc5ccc(O)cc5)C(=O)N[C@@H](CC(C)C)C(=O)N[C@@H](CCCCN)C(=O)N[C@@H](CCCNC(=N)N)C(=O)N[C@@H](Cc5c[nH]c6ccccc56)C(=O)N4)C(N)=O)c3-c3ccccc32)C(C)C)cc1)C(C)C [CP-N9-MMAE] (I: {CH2CO}-[dF][Tyr(SO2F)]NAFPVRYLKRWC[AEEA][AEEA][X1]-NH2 / II: V[Cit][PABC][NMeV]V[Dil][Dolaproine]-X2; linker I:17-II:N via Suc; thioether I:N-I:14)
area under the dose-response curve (AUC) [1]: 215.2
tubulin signal (in words) [4]: progressive, concentration-dependent reduction in tubulin signal

CC[C@H](C)[C@@H]([C@@H](CC(=O)N1CCC[C@H]1[C@H](OC)[C@@H](C)C(=O)N[C@H](C)[C@@H](O)c1ccccc1)OC)N(C)C(=O)[C@@H](NC(=O)[C@H](C(C)C)N(C)C(=O)OCc1ccc(NC(=O)[C@H](CCCNC(N)=O)NC(=O)[C@@H](NC(=O)CCC(=O)N2Cc3ccccc3-c3nnn(CCCC[C@H](NC(=O)COCCOCCNC(=O)COCCOCCNC(=O)[C@@H]4CSCC(=O)N[C@H](Cc5ccccc5)C(=O)NCC(=O)N[C@@H](CC(=O)O)C(=O)N[C@@H](Cc5ccccc5)C(=O)N[C@@H]([C@@H](C)CC)C(=O)N[C@@H](CCCNC(=N)N)C(=O)N[C@@H](CCCNC(=N)N)C(=O)N[C@@H](CC(C)C)C(=O)N[C@@H](C(C)C)C(=O)N5CCC[C@H]5C(=O)N[C@@H](CCCNC(=N)N)C(=O)N[C@@H](CC(C)C)C(=O)N4)C(N)=O)c3-c3ccccc32)C(C)C)cc1)C(C)C [NP-N7-MMAE] (I: {CH2CO}-[dF]GDFIRRLVPRLC[AEEA][AEEA][X1]-NH2 / II: V[Cit][PABC][NMeV]V[Dil][Dolaproine]-X2; linker I:16-II:N via Suc; thioether I:N-I:13)
area under the dose-response curve (AUC) [1]: 433.7
tubulin signal (in words) [4]: progressive, concentration-dependent reduction in tubulin signal
